Results on 8 compounds are retold here after ChEMBL document CHEMBL1806376, “Synthesis and biological properties of macrolactam analogs of the natural product macrolide (-)-A26771B” (2011).

Each structure is given as a SMILES string. Converted amounts (≈) assume the structure as drawn. Where only a bound is given, the exact number is not on record here.

What all share (assay type): functional
One experiment has as its system Escherichia coli. The experiment is described as follows: Antibacterial activity against Escherichia coli ATCC 25922 by broth microdilution method. In outline:
(§1)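 MIC values determined by broth microdilution following the CLSI method.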
A general note: Broth dilution looks for growth in wells or tubes with falling amounts of substance.

The test system of the next experiment is Enterococcus faecalis. Briefly: Antibacterial activity against Enterococcus faecalis ATCC 29212 by broth microdilution method. The following applies: Enterococcus faecalis, ATCC 29212; read-out: MIC. In outline: as §1
The test system of another experiment is Enterococcus faecium. Briefly: Antibacterial activity against Enterococcus faecium 1 by broth microdilution method. The procedure, abridged:
as §1

Experiment [1] relates to Haemophilus influenzae. The experiment is described as follows: Antibacterial activity against Haemophilus influenzae ATCC 31517 by broth microdilution method. Conditions: Haemophilus influenzae, ATCC 31517; read-out: MIC. In outline:
as §1

Experiment [2] concerns Haemophilus influenzae. Briefly: Antibacterial activity against efflux knock-out Haemophilus influenzae LS2 by broth microdilution method. Conditions: Haemophilus influenzae, LS2; read-out: MIC. The procedure, abridged: as §1
Another experiment concerns Pseudomonas aeruginosa. Briefly: Antibacterial activity against Pseudomonas aeruginosa ATCC 27853 by broth dilution method. In outline:
as §1

Experiment [3] deals with Staphylococcus aureus. The experiment is described as follows: Antibacterial activity against Staphylococcus aureus ATCC 13709 by broth microdilution method. The procedure, abridged: as §1
Experiment [4] deals with Staphylococcus aureus. The experiment is described as follows: Antibacterial activity against methicillin-resistant Staphylococcus aureus Sa2 by broth microdilution method. The following applies: Staphylococcus aureus, Sa2; read-out: MIC. In outline:
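Broth microdilution run according to the CLSI method.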

Experiment [5] has as its system Staphylococcus aureus. Briefly: Antibacterial activity against Staphylococcus aureus ATCC 25923 by broth microdilution method. The procedure, abridged: as §1
Experiment [6] relates to Staphylococcus aureus. Briefly: Antibacterial activity against Staphylococcus aureus ATCC 25923 by broth microdilution method in presence of 10% human serum. The following applies: Staphylococcus aureus, ATCC 25923; read-out: MIC. In outline: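 MIC determined by broth microdilution per the CLSI method, with 10% human serum added to the medium.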
For experiment [7], the system named is Staphylococcus aureus. The experiment is described as follows: Antibacterial activity against Staphylococcus aureus oxford by broth microdilution method. The procedure, abridged: as §1
Experiment [8] relates to Streptococcus pneumoniae. Briefly: Antibacterial activity against Streptococcus pneumoniae ATCC 49619 by broth microdilution method. The procedure, abridged: as §1
In experiment [9] the test system is Streptococcus pneumoniae. Briefly: Antibacterial activity against Streptococcus pneumoniae Pen9 IV381-221 by broth microdilution method. In outline:
as §1

Where [10] appears, read: Enterococcus faecium, 1, read-out: MIC.
The mark [11] stands for this setting: Staphylococcus aureus, ATCC 13709, read-out: MIC.
The mark [12] stands for this setting: Staphylococcus aureus, ATCC 25923, read-out: MIC.
Where [13] appears, read: Staphylococcus aureus, oxford, read-out: MIC.
The mark [14] stands for this setting: Streptococcus pneumoniae, ATCC 49619, read-out: MIC.
Where [15] appears, read: Streptococcus pneumoniae, Pen9 IV381-221, read-out: MIC.

For the compound `CO[C@H]1CCCCCCCCC[C@@H](C)OC(=O)C(Sc2ccccc2)CC1=O` (some centres not stated), the MIC against Escherichia coli was over 64 mg/L; in the experiment on Enterococcus faecalis, over 64 mg/L; with Enterococcus faecium (setting [10]), over 64 mg/L; in the experiment on Haemophilus influenzae [1], over 64 mg/L; in the experiment on Haemophilus influenzae [2] it was 2 mg/L (≈ 4.92 µM); against Pseudomonas aeruginosa, over 64 mg/L. Besides, the MIC in the experiment on Staphylococcus aureus [3] (setting [11]) worked out at 1 mg/L (≈ 2.46 µM); with Staphylococcus aureus [4] it was 2 mg/L (≈ 4.92 µM); in the experiment with Staphylococcus aureus [5] (setting [12]), 1 mg/L (≈ 2.46 µM); in the experiment with Staphylococcus aureus [6], 16 mg/L; with Staphylococcus aureus [7] (setting [13]) it was 1 mg/L (≈ 2.46 µM); in the experiment on Streptococcus pneumoniae [8] (setting [14]), 2 mg/L (≈ 4.92 µM). Further, in the experiment on Streptococcus pneumoniae [9] (setting [15]), the MIC stood at 1 mg/L (≈ 2.46 µM).
Consider `CO[C@H]1CCCCCCCCC[C@@H](C)OC(=O)C2OC2C1=O` (stereo in doubt; 16b), for which the MIC in the experiment on Escherichia coli, in the experiment on Enterococcus faecalis, against Enterococcus faecium, with Staphylococcus aureus [3], against Staphylococcus aureus [5] and against Staphylococcus aureus [7] was over 64 mg/L in each case. In addition, the MIC with Streptococcus pneumoniae [8] and with Streptococcus pneumoniae [9] was over 64 mg/L in each case.
For `CO[C@H]1CCCCCCCCC[C@@H](C)OC(=O)/C(C)=C/C1=O`, the MIC against Escherichia coli, with Enterococcus faecalis, with Enterococcus faecium (setting [10]), with Haemophilus influenzae [1], in the experiment on Haemophilus influenzae [2] and in the experiment on Pseudomonas aeruginosa was over 64 mg/L in each case. For the same compound, the MIC in the experiment on Staphylococcus aureus [3] (setting [11]), with Staphylococcus aureus [4], in the experiment on Staphylococcus aureus [5] (setting [12]), in the experiment with Staphylococcus aureus [6], in the experiment on Staphylococcus aureus [7] (setting [13]) and in the experiment on Streptococcus pneumoniae [8] (setting [14]) was over 64 mg/L each time. For the same compound, the MIC in the experiment on Streptococcus pneumoniae [9] (setting [15]) was over 64 mg/L.
For the compound `C[C@@H]1CCCCCCCCC[C@H](OC(=O)CCC(=O)OC(C)(C)C)C(=O)c2[nH]ncc2C(=O)O1`, the MIC is over 64 mg/L with Escherichia coli; over 64 mg/L with Enterococcus faecalis; over 64 mg/L in the experiment on Enterococcus faecium (setting [10]); over 64 mg/L with Haemophilus influenzae [1]; 8 mg/L (≈ 16.7 µM) in the experiment on Haemophilus influenzae [2]; over 64 mg/L with Pseudomonas aeruginosa. For the same compound, the MIC in the experiment with Staphylococcus aureus [3] (setting [11]), in the experiment with Staphylococcus aureus [4], with Staphylococcus aureus [5] (setting [12]), with Staphylococcus aureus [6], in the experiment with Staphylococcus aureus [7] (setting [13]) and in the experiment with Streptococcus pneumoniae [8] (setting [14]) was over 64 mg/L in each case. In addition, the MIC in the experiment on Streptococcus pneumoniae [9] (setting [15]) came out at 32 mg/L (≈ 66.9 µM).
With `CO[C@H]1CCCCCCCCC[C@@H](C)OC(=O)CCC1=O`, the MIC is over 64 mg/L in the experiment on Escherichia coli; over 64 mg/L with Enterococcus faecalis; over 64 mg/L in the experiment on Enterococcus faecium (setting [10]); over 64 mg/L in the experiment on Haemophilus influenzae [1]; 64 mg/L (≈ 214 µM) with Haemophilus influenzae [2]; over 64 mg/L against Pseudomonas aeruginosa. In addition, the MIC with Staphylococcus aureus [3] (setting [11]), with Staphylococcus aureus [4], in the experiment on Staphylococcus aureus [5] (setting [12]), with Staphylococcus aureus [6], in the experiment with Staphylococcus aureus [7] (setting [13]) and in the experiment with Streptococcus pneumoniae [8] (setting [14]) was over 64 mg/L in each case. For the same compound, in the experiment on Streptococcus pneumoniae [9] (setting [15]), the MIC is over 64 mg/L.
As for `CO[C@H]1CCCCCCCCC[C@@H](C)OC(=O)C(S(=O)(=O)c2ccccc2)CC1=O` (some centres not stated), the MIC was over 64 mg/L in the experiment with Escherichia coli; 4 mg/L (≈ 9.12 µM) in the experiment with Enterococcus faecalis; 4 mg/L (≈ 9.12 µM) with Enterococcus faecium (setting [10]); 32 mg/L (≈ 73 µM) in the experiment with Haemophilus influenzae [1]; 2 mg/L (≈ 4.56 µM) in the experiment on Haemophilus influenzae [2]; over 64 mg/L against Pseudomonas aeruginosa. Besides, the MIC with Staphylococcus aureus [3] (setting [11]) was found to be 1 mg/L (≈ 2.28 µM); in the experiment on Staphylococcus aureus [4], 2 mg/L (≈ 4.56 µM); in the experiment with Staphylococcus aureus [5] (setting [12]), 1 mg/L (≈ 2.28 µM); with Staphylococcus aureus [6], 32 mg/L; in the experiment with Staphylococcus aureus [7] (setting [13]), 1 mg/L (≈ 2.28 µM); in the experiment with Streptococcus pneumoniae [8] (setting [14]), 4 mg/L (≈ 9.12 µM). The MIC with Streptococcus pneumoniae [9] (setting [15]) turned out to be 2 mg/L (≈ 4.56 µM).
As for `C[C@@H]1CCCCCCCCC[C@H](OC(=O)CCC(=O)OC(C)(C)C)C(=O)CC(N2CCN(C)CC2)C(=O)O1` (some centres not stated), the MIC against Escherichia coli was over 32 mg/L; with Enterococcus faecalis it was 4 mg/L (≈ 7.42 µM); in the experiment on Enterococcus faecium (setting [10]), 4 mg/L (≈ 7.42 µM); in the experiment on Haemophilus influenzae [1], over 32 mg/L; in the experiment on Pseudomonas aeruginosa it was over 32 mg/L; in the experiment on Staphylococcus aureus [3] (setting [11]), 2 mg/L (≈ 3.71 µM). For the same compound, the MIC is 2 mg/L (≈ 3.71 µM) in the experiment on Staphylococcus aureus [4]; 4 mg/L (≈ 7.42 µM) in the experiment on Staphylococcus aureus [5] (setting [12]); over 32 mg/L in the experiment with Staphylococcus aureus [6]; 2 mg/L (≈ 3.71 µM) with Staphylococcus aureus [7] (setting [13]); 4 mg/L (≈ 7.42 µM) in the experiment with Streptococcus pneumoniae [8] (setting [14]); 2 mg/L (≈ 3.71 µM) with Streptococcus pneumoniae [9] (setting [15]).
In the case of `C[C@@H]1CCCCCCCCC[C@H](OC(=O)CCC(=O)OC(C)(C)C)C(=O)/C=C/C(=O)O1`, the MIC with Escherichia coli was over 32 mg/L; with Enterococcus faecalis, 2 mg/L (≈ 4.56 µM); in the experiment with Haemophilus influenzae [1], over 32 mg/L; in the experiment with Haemophilus influenzae [2] it was 8 mg/L (≈ 18.2 µM); in the experiment on Pseudomonas aeruginosa, over 32 mg/L; in the experiment on Staphylococcus aureus [3] (setting [11]) it was 2 mg/L (≈ 4.56 µM). Further, the MIC with Staphylococcus aureus [4] is 0.5 mg/L (≈ 1.14 µM); in the experiment on Staphylococcus aureus [5] (setting [12]) it was 8 mg/L (≈ 18.2 µM); in the experiment on Staphylococcus aureus [6], over 32 mg/L; in the experiment with Staphylococcus aureus [7] (setting [13]), 2 mg/L (≈ 4.56 µM); in the experiment on Streptococcus pneumoniae [8] (setting [14]) it was 2 mg/L (≈ 4.56 µM); in the experiment with Streptococcus pneumoniae [9] (setting [15]), 1 mg/L (≈ 2.28 µM).
